The record followed here is ChEMBL document CHEMBL1150653, “Novel terpenoids from the formosan soft coral Cespitularia hypotentaculata” (2002).

What all share (format): functional
One assay concerns A549. Kind of assay: Cytotoxicity against human A549 cells after 6 days by MTT assay. The following applies: A549, 144 h, read-out: ED50 (the source's name). An outline of the steps: (§1)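 Human cell lines: A549 (lung adenocarcinoma) and HT-29 (colon adenocarcinoma), obtained from a culture collection. The assay follows a previously published procedure.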
(Tetrazolium assays rely on reduction of a dye to a coloured formazan, in cell work by metabolically active cells.)

The test system of the next assay is HT-29. Kind of assay: Cytotoxicity against human HT-29 cells after 6 days by MTT assay. The following applies: HT-29, 144 h, read-out: ED50 (the source's name). An outline of the steps: as §1
For another assay, the system named is P388. The assay is described as follows: Cytotoxicity against mouse P388 cells after 3 days by MTT assay. The following applies: P388, 72 h, read-out: ED50 (the source's name). An outline of the steps:
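Mouse P-388 lymphocytic leukemia cells, obtained from an academic laboratory. The assay follows a previously published procedure.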

≈ marks a conversion by molar mass, not a printed value.

`C=C1CC/C=C(\C)C[C@@H](O)C2=C(C)CC[C@@H](CC1)C2(C)C` [CESPITULARIN C]: the figures for the EC50 in the assay with A549, in the assay with HT-29 and in the assay on P388 were 0.12 mg/L (≈ 0.416 µM), 8.86 mg/L (≈ 30.7 µM) and 0.01 mg/L (≈ 0.0347 µM), respectively.

With `C=C1CC[C@@H]2CCc3coc(c3C2(C)C)C/C(C)=C/C(O)C1` (some centres undefined) [CESPITULARIN A], the EC50 with A549 stood at 8.42 mg/L (≈ 28 µM); with HT-29, 9.76 mg/L (≈ 32.5 µM); with P388, 3.66 mg/L (≈ 12.2 µM).

With `C=C1CC/C=C(\C)[C@@H]2C(=O)C3=C(CC[C@@H](CC1)C3(C)C)[C@@H]2O` [CESPITULARIN G], the EC50 in the assay with A549, with HT-29 and in the assay on P388 was above 50 mg/L each time.

Take `C/C1=C\C[C@@H]2CCC3=C(C(=O)[C@@H]([C@@H](C)CC(=O)C1)[C@H]3O)C2(C)C` [CESPITULARIN H]: the EC50 is 9.32 mg/L (≈ 29.5 µM) with A549, 23.7 mg/L (≈ 74.9 µM) in the assay with HT-29 and above 50 mg/L with P388.

Regarding `C=C1CC[C@@H]2CCC3=C(C(=O)[C@@H](/C(C)=C/C(O)C1)[C@H]3O)C2(C)C` (some centres undefined) [CESPITULARIN F], the EC50 in the assay on A549 was 16.1 mg/L (≈ 50.9 µM); in the assay with HT-29, above 50 mg/L; in the assay with P388, above 50 mg/L.

Take `C=C1CC[C@@H]2CCC=C(C(=O)C/C(C)=C/C(O)C1)C2(C)C` (some centres undefined) [CESPUTULARIN E]: the EC50 in the assay with A549 was determined as 0.034 mg/L (≈ 0.118 µM); in the assay on HT-29 it was 17.1 mg/L (≈ 59.3 µM); in the assay on P388, 4.66 mg/L (≈ 16.2 µM).

As for `C=C1CC/C=C(\C)Cc2occ3c2C(C)(C)[C@H](CC1)CC3` [CESPITULARIN B], the EC50 in the assay on A549 was determined as 7.96 mg/L (≈ 28 µM); with HT-29, 9.25 mg/L (≈ 32.5 µM); with P388, 3.23 mg/L (≈ 11.4 µM).

Consider `C=C1CC[C@@H]2CCC3=C(C2(C)C)[C@@](O)(C/C(C)=C/[C@@H](O)C1)OC3=O` [CESPITULARIN D], for which the EC50 in the assay on A549 was above 50 mg/L; with HT-29, above 50 mg/L; with P388 it was 3.86 mg/L (≈ 11.6 µM).
